How the values were obtained:
[1] = tested on: Mast/stem cell growth factor receptor Kit (Homo sapiens), P10721 [V559D]; assay: Competitive binding affinity to KIT V559D mutant (unknown origin) at 10 uM in presence of ATP relative to control
[2] = target: Fibroblast growth factor receptor 4 (Homo sapiens) (UniProt P22455); assay: Competitive binding affinity to FGFR4 (unknown origin) at 10 uM in presence of ATP relative to control
How it was run: (§1)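 In vitro ATP-site competition binding assay, part of profiling against a diverse panel of 128 kinases. Each compound was tested at a single concentration of 10 µM. Kinome selectivity was summarized as S15 selectivity scores.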

[3] = tested on: Tyrosine-protein kinase ABL1 (Homo sapiens), P00519 [T315I]; assay: Competitive binding affinity to ABL1 T315I mutant (unknown origin) at 10 uM in presence of ATP relative to control
How it was run: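 In vitro ATP-site competition binding assay across a diverse panel of 128 kinases, with each compound tested at a single concentration. Kinase binding is expressed relative to control.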

Homo sapiens = species on record: Homo sapiens; assay: Competitive binding affinity to EGFR S752 to I759 deletion mutant (unknown origin) at 10 uM in presence of ATP relative to control
[4] = target: Mitogen-activated protein kinase 3 (Homo sapiens, UniProt P27361); assay: Competitive binding affinity to ERK1 (unknown origin) at 10 uM in presence of ATP relative to control; how it was run: as §1
Sequence of Mitogen-activated protein kinase 3 (P27361 whole entry): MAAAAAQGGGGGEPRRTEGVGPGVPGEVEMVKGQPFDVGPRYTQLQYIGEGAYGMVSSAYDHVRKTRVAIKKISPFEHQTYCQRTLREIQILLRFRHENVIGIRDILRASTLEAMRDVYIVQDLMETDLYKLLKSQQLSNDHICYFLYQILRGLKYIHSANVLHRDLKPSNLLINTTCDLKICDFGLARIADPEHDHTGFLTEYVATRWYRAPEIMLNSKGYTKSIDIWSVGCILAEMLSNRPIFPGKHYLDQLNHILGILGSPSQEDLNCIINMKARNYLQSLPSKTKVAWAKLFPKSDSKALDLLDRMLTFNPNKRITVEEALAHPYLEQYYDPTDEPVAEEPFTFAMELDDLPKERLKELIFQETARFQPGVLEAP

[5] = target: Serine/threonine-protein kinase 32C (Homo sapiens) (UniProt Q86UX6); assay: Competitive binding affinity to YANK3 (unknown origin) at 10 uM in presence of ATP relative to control
Sequence of Serine/threonine-protein kinase 32C (Homo sapiens) (Q86UX6 whole entry): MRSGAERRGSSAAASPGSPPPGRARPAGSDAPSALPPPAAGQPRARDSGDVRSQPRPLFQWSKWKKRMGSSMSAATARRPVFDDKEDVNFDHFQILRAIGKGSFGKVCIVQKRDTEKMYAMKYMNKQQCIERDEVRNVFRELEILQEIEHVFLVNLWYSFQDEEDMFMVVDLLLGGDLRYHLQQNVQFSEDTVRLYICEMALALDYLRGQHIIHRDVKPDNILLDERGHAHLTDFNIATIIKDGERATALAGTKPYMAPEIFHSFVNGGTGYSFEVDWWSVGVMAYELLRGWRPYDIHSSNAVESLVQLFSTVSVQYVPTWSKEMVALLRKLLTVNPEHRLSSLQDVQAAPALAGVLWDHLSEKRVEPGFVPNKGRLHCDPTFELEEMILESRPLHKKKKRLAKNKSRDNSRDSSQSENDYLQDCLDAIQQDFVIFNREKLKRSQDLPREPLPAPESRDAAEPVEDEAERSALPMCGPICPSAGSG

[6] = target: T1, Serine/threonine-protein kinase TNNI3K (Homo sapiens) (UniProt Q59H18); assay: Competitive binding affinity to […] (unknown origin) at 10 uM in presence of ATP relative to control
T1 sequence (whole entry): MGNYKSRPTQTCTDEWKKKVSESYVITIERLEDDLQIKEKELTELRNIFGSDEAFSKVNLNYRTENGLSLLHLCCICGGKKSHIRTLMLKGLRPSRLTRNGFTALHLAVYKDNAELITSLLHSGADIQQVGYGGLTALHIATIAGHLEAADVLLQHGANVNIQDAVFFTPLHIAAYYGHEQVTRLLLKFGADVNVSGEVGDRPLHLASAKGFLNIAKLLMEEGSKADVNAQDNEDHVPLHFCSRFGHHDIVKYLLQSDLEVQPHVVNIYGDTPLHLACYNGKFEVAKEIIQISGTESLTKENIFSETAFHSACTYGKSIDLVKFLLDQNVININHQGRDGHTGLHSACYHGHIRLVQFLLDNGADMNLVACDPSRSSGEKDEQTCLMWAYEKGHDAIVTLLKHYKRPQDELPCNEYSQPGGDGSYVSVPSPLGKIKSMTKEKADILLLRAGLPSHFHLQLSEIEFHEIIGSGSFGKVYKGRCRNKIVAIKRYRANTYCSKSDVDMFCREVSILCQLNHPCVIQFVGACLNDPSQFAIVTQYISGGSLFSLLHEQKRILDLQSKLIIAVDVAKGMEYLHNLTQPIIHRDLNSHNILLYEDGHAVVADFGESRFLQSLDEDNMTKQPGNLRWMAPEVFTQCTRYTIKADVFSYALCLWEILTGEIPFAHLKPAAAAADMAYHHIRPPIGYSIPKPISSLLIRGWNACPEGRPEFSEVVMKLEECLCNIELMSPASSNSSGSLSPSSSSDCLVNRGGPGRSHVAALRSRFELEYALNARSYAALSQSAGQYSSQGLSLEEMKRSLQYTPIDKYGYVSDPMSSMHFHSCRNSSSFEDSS

[7] = target: RAC-gamma serine/threonine-protein kinase (Homo sapiens) (UniProt Q9Y243); assay: Competitive binding affinity to AKT3 (unknown origin) at 10 uM in presence of ATP relative to control
Sequence of RAC-gamma serine/threonine-protein kinase (Homo sapiens) (Q9Y243 whole entry): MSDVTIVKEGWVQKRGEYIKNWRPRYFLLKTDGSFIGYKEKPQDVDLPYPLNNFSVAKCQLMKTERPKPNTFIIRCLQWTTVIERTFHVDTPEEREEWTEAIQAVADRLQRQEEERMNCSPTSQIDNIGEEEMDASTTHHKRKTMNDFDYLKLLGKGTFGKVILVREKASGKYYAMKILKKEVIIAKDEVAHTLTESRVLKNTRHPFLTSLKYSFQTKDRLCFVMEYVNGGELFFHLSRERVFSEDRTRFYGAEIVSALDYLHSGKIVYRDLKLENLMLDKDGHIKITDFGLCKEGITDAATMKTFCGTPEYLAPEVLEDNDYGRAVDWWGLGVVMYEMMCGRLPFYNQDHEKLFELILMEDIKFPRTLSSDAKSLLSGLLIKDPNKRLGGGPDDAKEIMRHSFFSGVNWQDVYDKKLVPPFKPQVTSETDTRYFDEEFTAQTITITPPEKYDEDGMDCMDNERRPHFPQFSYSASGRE

[8] = target: T2, Dual specificity mitogen-activated protein kinase kinase 3 (Homo sapiens) (UniProt P46734); assay: Competitive binding affinity to MEK3 (unknown origin) at 10 uM in presence of ATP relative to control
T2 sequence (whole entry): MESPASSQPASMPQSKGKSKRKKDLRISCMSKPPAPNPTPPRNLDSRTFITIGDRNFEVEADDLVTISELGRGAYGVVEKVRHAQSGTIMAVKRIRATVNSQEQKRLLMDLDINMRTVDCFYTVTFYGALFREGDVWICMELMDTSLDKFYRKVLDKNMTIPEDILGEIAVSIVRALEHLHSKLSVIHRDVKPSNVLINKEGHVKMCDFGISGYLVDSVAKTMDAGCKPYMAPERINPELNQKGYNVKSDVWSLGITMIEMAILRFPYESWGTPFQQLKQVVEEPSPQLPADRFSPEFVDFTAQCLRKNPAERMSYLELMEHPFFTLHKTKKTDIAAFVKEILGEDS

[9] = target: T3, NUAK family SNF1-like kinase 2 (Homo sapiens) (UniProt Q9H093); assay: Competitive binding affinity to SNARK (unknown origin) at 10 uM in presence of ATP relative to control
T3 sequence (whole entry): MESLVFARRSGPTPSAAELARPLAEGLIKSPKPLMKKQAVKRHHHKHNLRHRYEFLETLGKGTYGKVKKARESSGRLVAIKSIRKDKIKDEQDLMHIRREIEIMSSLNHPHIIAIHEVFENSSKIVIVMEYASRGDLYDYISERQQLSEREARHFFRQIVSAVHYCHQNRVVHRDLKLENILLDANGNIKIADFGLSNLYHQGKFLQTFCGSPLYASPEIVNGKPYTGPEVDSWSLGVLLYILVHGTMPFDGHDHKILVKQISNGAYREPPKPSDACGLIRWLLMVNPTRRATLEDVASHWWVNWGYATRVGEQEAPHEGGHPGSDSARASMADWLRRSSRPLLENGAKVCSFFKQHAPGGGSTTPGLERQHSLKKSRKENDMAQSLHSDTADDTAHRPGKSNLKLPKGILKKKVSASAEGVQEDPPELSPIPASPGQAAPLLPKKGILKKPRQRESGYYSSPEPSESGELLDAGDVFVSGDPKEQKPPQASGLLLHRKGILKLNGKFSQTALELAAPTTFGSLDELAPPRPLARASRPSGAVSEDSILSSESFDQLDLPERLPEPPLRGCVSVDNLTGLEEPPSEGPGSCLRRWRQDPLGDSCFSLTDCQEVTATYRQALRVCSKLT

[10] = target: Phosphatidylinositol 4,5-bisphosphate 3-kinase catalytic subunit alpha isoform (Homo sapiens) (UniProt P42336); assay: Competitive binding affinity to PIK3CA (unknown origin) at 10 uM in presence of ATP relative to control
Sequence of Phosphatidylinositol 4,5-bisphosphate 3-kinase catalytic subunit alpha isoform (Homo sapiens) (P42336 whole entry, canonical isoform): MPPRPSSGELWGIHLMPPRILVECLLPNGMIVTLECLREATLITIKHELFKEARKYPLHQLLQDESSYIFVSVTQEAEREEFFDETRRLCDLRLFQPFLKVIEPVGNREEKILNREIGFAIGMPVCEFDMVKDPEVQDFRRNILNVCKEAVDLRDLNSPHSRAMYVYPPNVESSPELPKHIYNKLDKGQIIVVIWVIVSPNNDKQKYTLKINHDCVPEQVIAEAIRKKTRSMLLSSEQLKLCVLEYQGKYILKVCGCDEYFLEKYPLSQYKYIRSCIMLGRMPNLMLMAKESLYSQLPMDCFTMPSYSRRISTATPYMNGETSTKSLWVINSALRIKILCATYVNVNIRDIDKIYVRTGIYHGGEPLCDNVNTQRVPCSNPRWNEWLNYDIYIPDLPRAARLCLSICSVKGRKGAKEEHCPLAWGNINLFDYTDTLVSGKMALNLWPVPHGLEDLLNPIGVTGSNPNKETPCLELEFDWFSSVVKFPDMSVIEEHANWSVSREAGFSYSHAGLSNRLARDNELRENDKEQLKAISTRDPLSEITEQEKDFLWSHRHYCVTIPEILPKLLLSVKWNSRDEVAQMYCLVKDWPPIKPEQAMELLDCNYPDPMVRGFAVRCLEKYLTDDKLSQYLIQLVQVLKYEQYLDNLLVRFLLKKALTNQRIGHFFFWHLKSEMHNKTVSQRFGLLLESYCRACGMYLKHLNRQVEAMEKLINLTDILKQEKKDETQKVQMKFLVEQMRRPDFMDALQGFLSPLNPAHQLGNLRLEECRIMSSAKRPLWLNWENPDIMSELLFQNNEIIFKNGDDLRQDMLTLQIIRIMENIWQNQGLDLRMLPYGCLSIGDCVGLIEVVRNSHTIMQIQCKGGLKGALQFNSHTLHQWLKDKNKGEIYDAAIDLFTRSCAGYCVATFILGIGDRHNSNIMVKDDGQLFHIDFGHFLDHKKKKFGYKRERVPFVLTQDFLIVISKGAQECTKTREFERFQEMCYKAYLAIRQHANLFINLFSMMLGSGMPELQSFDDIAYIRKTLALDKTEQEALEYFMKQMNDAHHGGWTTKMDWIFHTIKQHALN

Sequence of Fibroblast growth factor receptor 4 (Homo sapiens) (P22455 22-802 limits assumed): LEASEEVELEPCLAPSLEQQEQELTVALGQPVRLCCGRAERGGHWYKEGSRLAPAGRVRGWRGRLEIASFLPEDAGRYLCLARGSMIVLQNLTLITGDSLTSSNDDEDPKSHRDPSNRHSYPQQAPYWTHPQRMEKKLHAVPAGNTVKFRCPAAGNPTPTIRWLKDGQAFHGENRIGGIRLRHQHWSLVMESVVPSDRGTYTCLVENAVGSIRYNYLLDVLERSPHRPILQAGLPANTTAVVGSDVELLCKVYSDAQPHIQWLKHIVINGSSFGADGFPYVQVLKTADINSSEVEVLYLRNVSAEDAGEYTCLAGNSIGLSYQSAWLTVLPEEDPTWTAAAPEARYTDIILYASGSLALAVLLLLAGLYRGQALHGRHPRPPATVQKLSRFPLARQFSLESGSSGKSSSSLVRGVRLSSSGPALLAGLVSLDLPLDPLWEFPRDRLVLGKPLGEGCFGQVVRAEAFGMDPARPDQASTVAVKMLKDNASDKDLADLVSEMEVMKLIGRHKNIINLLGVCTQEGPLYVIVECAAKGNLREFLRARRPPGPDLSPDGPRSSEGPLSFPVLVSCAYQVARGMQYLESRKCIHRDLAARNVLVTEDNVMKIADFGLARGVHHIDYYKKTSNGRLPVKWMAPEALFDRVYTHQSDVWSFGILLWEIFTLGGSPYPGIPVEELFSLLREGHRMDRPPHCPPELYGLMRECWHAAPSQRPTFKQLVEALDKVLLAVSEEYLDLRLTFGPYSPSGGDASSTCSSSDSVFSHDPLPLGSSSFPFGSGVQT
Sequence of Mast/stem cell growth factor receptor Kit (Homo sapiens), P10721 [V559D] (P10721 whole entry V559D): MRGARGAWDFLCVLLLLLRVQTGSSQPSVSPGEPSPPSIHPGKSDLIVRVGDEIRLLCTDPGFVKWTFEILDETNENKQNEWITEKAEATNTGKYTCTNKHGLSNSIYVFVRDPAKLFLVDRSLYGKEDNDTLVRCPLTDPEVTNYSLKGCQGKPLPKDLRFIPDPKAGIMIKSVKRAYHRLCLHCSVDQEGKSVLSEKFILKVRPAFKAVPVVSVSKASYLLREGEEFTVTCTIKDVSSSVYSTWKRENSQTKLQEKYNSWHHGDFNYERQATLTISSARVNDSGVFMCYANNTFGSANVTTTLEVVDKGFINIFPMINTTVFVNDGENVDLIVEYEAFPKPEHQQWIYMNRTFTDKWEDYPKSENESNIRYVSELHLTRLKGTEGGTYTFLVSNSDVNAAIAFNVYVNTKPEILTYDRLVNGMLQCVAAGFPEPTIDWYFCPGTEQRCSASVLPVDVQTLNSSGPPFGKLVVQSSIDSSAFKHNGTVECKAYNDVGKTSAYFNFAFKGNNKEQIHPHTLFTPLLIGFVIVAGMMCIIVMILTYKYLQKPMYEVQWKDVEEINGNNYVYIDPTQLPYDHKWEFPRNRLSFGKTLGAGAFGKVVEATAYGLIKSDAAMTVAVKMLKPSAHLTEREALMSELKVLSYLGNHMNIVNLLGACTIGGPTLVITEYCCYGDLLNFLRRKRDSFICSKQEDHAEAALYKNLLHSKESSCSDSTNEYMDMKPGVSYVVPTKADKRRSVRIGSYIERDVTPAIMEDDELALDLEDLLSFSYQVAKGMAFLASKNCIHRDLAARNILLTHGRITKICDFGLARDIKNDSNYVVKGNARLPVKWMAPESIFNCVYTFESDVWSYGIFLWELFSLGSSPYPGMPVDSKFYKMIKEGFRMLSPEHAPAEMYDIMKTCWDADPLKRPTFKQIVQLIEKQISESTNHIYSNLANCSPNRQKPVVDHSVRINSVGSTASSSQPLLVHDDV

Row | inhibition [1] | inhibition [2] | inhibition [3] | inhibition (Homo sapiens) | inhibition [4] | inhibition [5] | inhibition [6] | inhibition [7] | inhibition [8] | inhibition [9] | inhibition [10] | Structure (SMILES)
1 | 99% | < 50% | 96% | < 50% | 80% | < 50% | < 50% | < 50% | – | – | – | O[C@H]1CC[C@H](Nc2nccc(-c3n[nH]c4ccccc34)n2)CC1
2 | 73% | < 50% | < 50% | < 50% | < 50% | < 50% | < 50% | < 50% | 93% | < 50% | < 50% | O[C@H]1CC[C@H](Nc2nccc(-n3ccc4ccccc43)n2)CC1
3 | 91% | < 50% | < 50% | < 50% | < 50% | < 50% | < 50% | < 50% | 97% | 94% | 84% | O[C@H]1CC[C@H](Nc2nccc(-n3nnc4ccccc43)n2)CC1
4 | 92% | < 50% | < 50% | < 50% | < 50% | < 50% | < 50% | < 50% | 95% | 78% | 78% | O[C@H]1CC[C@H](Nc2nccc(-n3ncc4ccccc43)n2)CC1
5 | – | – | – | – | > 85% | – | – | – | – | > 85% | – | CS(=O)(=O)CCCOc1cccc2c1ccn2-c1ccnc(N[C@H]2CC[C@H](C(=O)N3CCC(O)CC3)CC2)n1

Reference: ChEMBL document CHEMBL2424622, “Development of amino-pyrimidine inhibitors of c-Jun N-terminal kinase (JNK): kinase profiling guided optimization of a 1,2,3-benzotriazole lead” (Bioorg Med Chem Lett, 2013)
